Measurements as given in publication PMC3567257 (Biochemistry, 2012).
Changes are numbered by the printed parent chain. Structures can show the parent of a compound that is named as a salt. Where two headings read alike, the source gives them in different places. Values belong to the compound of their own block, whether it stands above or below them.

Experiments:
[1] = molecular target: T1, wild-type (WT) JARID1A PHD3 (Homo sapiens, UniProt P29375); experiment: Dose ratio; assay type: binding; conditions: di-N-desethylamiodarone 0, 20, 40, 80 μM; tegaserod maleate 0, 80, 160, 320 μM
T1 sequence (P29375 1601-1660): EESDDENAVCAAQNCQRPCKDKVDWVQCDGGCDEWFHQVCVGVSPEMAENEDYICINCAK

[2] = test system: JARID1A PHD3 D1624 mutants; experiment: Dose ratio; assay type: binding; conditions: di-N-desethylamiodarone 0, 20, 40, 80 μM; tegaserod maleate 0, 80, 160, 320 μM
In short: (§1)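 Fluorescence polarization Schild analysis. Increasing GST-JARID1A PHD3 (wild type or mutant) is titrated against a fixed inhibitor concentration plus 3 nM H3(1–14)K4me3K14fluo probe. The EC50 is determined at each inhibitor level. The dose ratio is the fold change in EC50 with inhibitor relative to EC50 without inhibitor.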

[3] = test system: JARID1A PHD3 D1629 mutants; experiment: Dose ratio; assay type: binding; conditions: di-N-desethylamiodarone 0, 20, 40, 80 μM; tegaserod maleate 0, 80, 160, 320 μM
In short: as §1

[4] = molecular target: T2, JARID1A PHD3 (Homo sapiens, UniProt P29375); experiment: Zinc ejection study; assay type: biochemical; conditions: for zinc release from JARID1A PHD3 (PAR assay): increasing concentrations
T2 sequence (P29375 1601-1660): T1 sequence (P29375 1601-1660)
In short: (§2)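 His6-JARID1A PHD3 or (HQ)5-HaloTag reader-domain fusion at 5 μM was treated with increasing test compound concentrations in 10 mM PAR, 30 mM HEPES, 150 mM NaCl, pH 7.4, 5% v/v DMSO. Triplicates were shaken 10 min. A boiled DMSO-only sample served as the destabilization-induced zinc release reference. Zinc release was read as absorbance at 500 nm, with DMSO-only values subtracted.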

[5] = molecular target: T2, JARID1A PHD3; experiment: HaloTag assay for histone peptide binding; conditions: for effect on JARID1A PHD3 binding to H3K4me3 peptide in HaloTag assay: compound 0–200 μM
In short: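 (HQ)5-HaloTag-JARID1A PHD3 (40 μM as added) is captured on HaloTag-ligand plates for 2 h with shaking, then washed with HBST. […] Detection uses streptavidin-HRP (1:2,000, 20 min), six washes and chemiluminescence. Diluent is StabilCoat with 0.5 mM TCEP, at ambient temperature. IC50 is fitted from relative binding versus log[inhibitor].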

[6] = molecular target: T3, AIRE PHD1 (Homo sapiens, UniProt O43918); experiment: HaloTag assay counterscreen; assay type: binding; conditions: 0, 50, 100, 200 μM
T3 sequence (O43918 293-354): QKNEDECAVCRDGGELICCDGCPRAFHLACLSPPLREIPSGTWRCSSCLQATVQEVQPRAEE

[7] = molecular target: T4, BHC80 PHD (Homo sapiens, UniProt Q96BD5); experiment: HaloTag assay counterscreen; assay type: binding; conditions: 0, 50, 100, 200 μM
T4 sequence (Q96BD5 486-543): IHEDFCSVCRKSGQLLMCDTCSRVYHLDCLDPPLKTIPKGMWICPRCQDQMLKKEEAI

[8] = molecular target: T5, RAG2 PHD (Mus musculus, UniProt P21784); experiment: HaloTag assay counterscreen; assay type: binding; conditions: 0, 50, 100, 200 μM
T5 sequence (P21784 414-487): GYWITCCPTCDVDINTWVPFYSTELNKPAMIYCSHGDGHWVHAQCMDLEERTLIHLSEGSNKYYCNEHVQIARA

[9] = molecular target: T6, JMJD2A DTD (Homo sapiens, UniProt O75164); experiment: HaloTag assay counterscreen; assay type: binding; conditions: 0, 50, 100, 200 μM
T6 sequence (O75164 895-1011): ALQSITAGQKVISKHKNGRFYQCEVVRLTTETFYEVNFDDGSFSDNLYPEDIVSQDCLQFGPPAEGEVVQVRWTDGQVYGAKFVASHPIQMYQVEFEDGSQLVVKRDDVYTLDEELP

[10] = molecular target: T2, JARID1A PHD3; experiment: Affinity pull down with TMR-labeled HaloTag-JARID1A PHD3; assay type: binding; conditions: for inhibition of JARID1A PHD3 in affinity pull down: compound 0–500 μM
In short: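 Streptavidin-agarose beads are loaded with biotinylated histone peptide (about 300 pmol per 6.6 μL bed volume) in 1% BSA-HBST for 30 min. HaloTag-JARID1A PHD3 is prelabeled with TMR ligand (10 μM each, 15 min, dark) and used at 100 nM final with beads. Compound is 0–500 μM at 5% DMSO, 45 min ambient, dark. After three HBST washes, beads are boiled in SDS buffer, run on 12% SDS-PAGE and scanned for TAMRA fluorescence.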

[11] = molecular target: T7, GST-JARID1A PHD3 (Homo sapiens, UniProt P29375); experiment: Fluorescence polarization binding assay; conditions: for loss of polarization (loss of peptide binding): up to 200 μM
T7 sequence (P29375 1601-1660): T1 sequence (P29375 1601-1660)

[12] = molecular target: T6, JMJD2A DTD; experiment: Fluorescence polarization counterscreen; assay type: binding
In short: (§3)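 Test compound titrated into GST-reader fusion at its 90% fraction-bound concentration plus 3 nM fluorescein-labeled H3(1–14) probe. Protein: AIRE PHD1 4 μM and BHC80 PHD 60 μM (K4-unmodified probe); JMJD2A DTD 4 μM and RAG2 PHD 25 μM (K4me3 probe). Buffer was 30 mM HEPES, 150 mM NaCl, pH 7.4, 0.01% Triton X-100. Triplicates read by polarization. IC50 fitted from fraction bound versus log[inhibitor].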

[13] = molecular target: T5, RAG2 PHD; experiment: Fluorescence polarization counterscreen; assay type: binding; conditions: NM: Not measurable within solubility limit of compound
In short: as §3

[14] = molecular target: T3, AIRE PHD1; experiment: Fluorescence polarization counterscreen; assay type: binding; conditions: H3K4-unmodified probe; NM: Not measurable within solubility limit of compound
In short: as §3

[15] = molecular target: T4, BHC80 PHD; experiment: Fluorescence polarization counterscreen; assay type: binding; conditions: H3K4-unmodified probe; NM: Not measurable within solubility limit of compound
In short: as §3

[16] = molecular target: T3, AIRE PHD1; experiment: Zinc ejection study; assay type: biochemical; conditions: compared with JARID1A PHD3
In short: as §2

[17] = molecular target: T4, BHC80 PHD; experiment: Zinc ejection study; assay type: biochemical; conditions: compared with JARID1A PHD3
In short: as §2

[18] = molecular target: T8, JMJD2A double tudor domain (Homo sapiens, UniProt O75164); experiment: Zinc ejection study; assay type: biochemical
T8 sequence (O75164 895-1011): T6 sequence (O75164 895-1011)
In short: as §2

[19] = molecular target: T9, JARID1A PHD3 D1629A (Homo sapiens, UniProt P29375, D1629A); assay type: binding; conditions: D1629 mutation, independent of substitution
T9 sequence (P29375 1601-1660 D1629A): T1 sequence (P29375 1601-1660) with D29A

[20] = molecular target: T10, JARID1A PHD3 D1629N (Homo sapiens, UniProt P29375, D1629N); assay type: binding; conditions: D1629 mutation, independent of substitution
T10 sequence (P29375 1601-1660 D1629N): T1 sequence (P29375 1601-1660) with D29N

Compound: CCCCc1oc2ccccc2c1C(=O)c1cc(I)c(OCCN)c(I)c1 [Di-N-desethylamiodarone, di-N-desethylamiodarone]
- shift of EC50 / dose ratio with increasing fixed inhibitor [1]: increase in EC50 values
- shift of EC50 / dose ratio with increasing fixed inhibitor [2]: dose ratios were less pronounced than for WT JARID1A PHD3
- shift of EC50 / dose ratio with increasing fixed inhibitor [3]: dose ratios that remained near one

Compound: CCc1oc2ccccc2c1C(=O)c1cc(Br)c(O)c(Br)c1 [benzbromarone]
- effect on JARID1A PHD3 binding to H3K4me3 peptide in HaloTag assay [5]: but not benzbromarone, inhibited JARID1A PHD3

Compound: [H]/N=C(/NCCCCC)N/N=C/c1c[nH]c2ccc(OC)cc12 [tegaserod, Tegaserod maleate]
- effect on JARID1A PHD3 binding to H3K4me3 peptide in HaloTag assay [5]: significantly reduced signal
- loss of peptide binding, AIRE PHD1, HaloTag assay [6]: Modest reductions in binding
- loss of peptide binding, BHC80 PHD, HaloTag assay [7]: Modest reductions in binding
- loss of peptide binding, RAG2 PHD, HaloTag assay [8]: Modest reductions in binding
- loss of peptide binding, JMJD2A DTD, HaloTag assay [9]: Modest reductions in binding
- inhibition of JARID1A PHD3 in affinity pull down [10]: inhibited JARID1A PHD3
- IC50 [11]: 74 ± 16 µM
- IC50 [12]: 95 ± 9.8 µM
- IC50 towards RAG2 PHD, fluorescence polarization assay [13]: exceeded the solubility limits
- IC50 towards AIRE PHD1, fluorescence polarization assay [14]: exceeded the solubility limits
- IC50 towards BHC80 PHD, fluorescence polarization assay [15]: exceeded the solubility limits
- zinc release from JARID1A PHD3 (PAR assay) [4]: not causing zinc release
- shift of EC50 / dose ratio with increasing fixed inhibitor [1]: increase in EC50 values
- shift of EC50 / dose ratio with increasing fixed inhibitor [2]: dose ratios were less pronounced than for WT JARID1A PHD3
- shift of EC50 / dose ratio with increasing fixed inhibitor [3]: dose ratios that remained near one

Compound: CCN(CC)C(=S)SSC(=S)N(CC)CC [disulfiram, tetraethylthiuram disulfide]
- effect on JARID1A PHD3 binding to H3K4me3 peptide in HaloTag assay [5]: significantly reduced signal
- loss of peptide binding, AIRE PHD1, HaloTag assay [6]: Significant (by p-value) loss of peptide binding
- loss of peptide binding, BHC80 PHD, HaloTag assay [7]: Significant (by p-value) loss of peptide binding
- loss of peptide binding, RAG2 PHD, HaloTag assay [8]: Significant (by p-value) loss of peptide binding
- inhibition of JARID1A PHD3 in affinity pull down [10]: inhibited JARID1A PHD3
- loss of polarization (loss of peptide binding) [11]: did not cause a significant loss in polarization
- EC50 [4]: 10 µM
- susceptibility to zinc ejection, AIRE PHD1 [16]: similarly susceptible
- susceptibility to zinc ejection, BHC80 PHD [17]: similarly susceptible
- zinc release from JMJD2A double tudor domain [18]: No zinc release was observed

Compound: O=C(O)/C=C\C(=O)O [maleate]
- effect on JARID1A PHD3 binding to H3K4me3 peptide in HaloTag assay [5]: not maleate

Compound: c1ccc2c(c1)Nc1ccccc1S2 [phenothiazine]
- effect on JARID1A PHD3 binding to H3K4me3 peptide in HaloTag assay [5]: significantly reduced signal
- loss of polarization (loss of peptide binding) [11]: did not cause a significant loss in polarization

Compound: CCCCc1oc2ccccc2c1C(=O)c1cc(I)c(OCCNCC)c(I)c1 [Desethylamiodarone, desethylamiodarone]
- inhibition of JARID1A PHD3 in fluorescence polarization assay ([11]; within the concentration range tested): Neither dimethyl-AMI analog nor desethyl-AMI significantly inhibited

Continued, in another order:

- EC50 ([4]; read-out: concentration for half-maximal zinc loss (PAR assay), 5 μM His6-JARID1A PHD3): 33 µM
Compound: CSS(C)(=O)=O [MMTS, methyl methanethiosulfonate]

- inhibition of JARID1A PHD3 by peptide competition in HaloTag assay ([5]; 25 μM peptide): did not significantly inhibit
Compound: unmethylated H3 peptide: histone H3 peptide unmodified at lysine 4 (ARTKQTARKSTEW; E(PEG-biotin) at position 12)

- effect on JARID1A PHD3 binding to H3K4me3 peptide in HaloTag assay [5]: inhibited JARID1A PHD3
Compound: CCCCc1oc2ccc(NS(C)(=O)=O)cc2c1C(=O)c1ccc(OCCCN(CCCC)CCCC)cc1 [dronedarone]

- effect on JARID1A PHD3 binding to H3K4me3 peptide in HaloTag assay [5]: significantly reduced signal
- loss of peptide binding, AIRE PHD1, HaloTag assay [6]: but not AIRE PHD1 or BHC80 PHD
- loss of peptide binding, BHC80 PHD, HaloTag assay [7]: but not AIRE PHD1 or BHC80 PHD
- loss of peptide binding, RAG2 PHD, HaloTag assay [8]: significantly affected
- loss of peptide binding, JMJD2A DTD, HaloTag assay [9]: significantly affected
- zinc release from JARID1A PHD3 (PAR assay) [4]: not causing zinc release
Compound: CCCCc1oc2ccccc2c1C(=O)c1cc(I)c(OCCN(CC)CC)c(I)c1 [Amiodarone, amiodarone HCl]
- loss of polarization (loss of peptide binding) [11]: did not cause a significant loss in polarization

- IC50 ([10]; read-out: experimental IC50, peptide competition in affinity pull down): 13.6 ± 4.5 µM
- defect in affinity relative to wild-type [19]: greater than 10 fold
- defect in affinity relative to wild-type [20]: greater than 10 fold
Compound: H3K4me3 peptide: histone H3 peptide trimethylated at lysine 4; unlabeled competitor or fluorescein-labeled H3(1–14) probe
